Experimental data published in ChEMBL document CHEMBL3351931, “Synthesis of natural-like acylphloroglucinols with anti-proliferative, anti-oxidative and tube-formation inhibitory activity” (Eur J Med Chem, 2014).
Calls of active or inactive are those of the source. No cut-off for these calls is given here.

How the values were obtained:
[1] = Antiproliferative activity against human HMEC1 cells after 72 hrs; assay type: functional, cell-based; conditions: HMEC-1, 72 h
Summary of the method: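 SV-40T-transfected HMEC-1 seeded 1.5 × 10³ cells/well in ECGM with 10% FCS, supplement mix and antibiotics, 37 °C, 5% CO2. After 24 h, a reference plate was crystal-violet stained for baseline. The remaining cells were given increasing compound concentrations (DMSO stock) for 72 h, then crystal violet stained and read at 540 nm. 0.1% DMSO in ECGM served as negative control. IC50 ± SD from three independent experiments with different passages, hexaplicates per concentration.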

[2] = Antioxidant activity in phosphate buffer assessed as trolox equivalents ratio at pH 7.4 after 15 mins by ORAC-fluorescein assay; assay type: physicochemical; conditions: pH 7.4, 0.25 h
Summary of the method: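 ORAC-FL: fluorescein probe (final 300 nM) in 75 mM phosphate buffer pH 7.4; antioxidant (test compounds 1–5 µM, five concentrations; Trolox 1–8 µM standards) preincubated with fluorescein 15 min at 37 °C. Reaction started with AAPH (final 12 mM). Fluorescence read every min for 80 min (ex 485/em 536 nm). AUC converted to Trolox equivalents; quadruplicate, ≥4 independent assays.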

HMEC-1 [3] = experiment: Antiangiogenic activity in HMEC1 assessed as inhibition of tube formation at 6.25 to 50 uM after 19 hrs by matrigel assay; assay type: functional; conditions: Homo sapiens
HMEC-1 [4] = experiment: Antiangiogenic activity in HMEC1 assessed as inhibition of tube formation at 12.5 to 100 uM after 19 hrs by matrigel assay; assay type: functional; conditions: Homo sapiens

SMILES | IC50 [1] [µM] | Ratio [2] | inhibition (HMEC-1 [3]) | inhibition (HMEC-1 [4])
CCC(C)C(=O)c1c(O)cc2c(c1O)CCC(C)(C)O2 (stereo not drawn) | 29.3 | 1.2 |  | 
CC(C)=CCC/C(C)=C/Cc1c(O)cc(O)c(C(=O)C(C)C)c1O | 21 | 0.8 |  | 
CCC(=O)c1c(O)cc(O)c(C/C=C(\C)CCC=C(C)C)c1O | 22.4 | 0.6 |  | 
COc1cc(C(=O)c2c(O)cc3c(c2O)CCC(C)(C)O3)cc(OC)c1O | 23.9 | 3 |  | 
CC1(C)CCc2c(cc(O)c(C(=O)c3ccc(O)c(O)c3)c2O)O1 | 0.88 | 2.8 |  | 
CCC(C)C(=O)c1c(O)cc(O)c2c1OC(C)(CCC=C(C)C)CC2 (stereo not drawn) |  | 0.3 |  | 
CC(=O)c1c(O)cc(O)c(C/C=C(\C)CCC=C(C)C)c1O | 22.5 | 1 |  | 
COc1cc(O)c(CC=C(C)C)c(O)c1C(=O)/C=C/c1ccc(O)cc1 [XANTHOHUMOL] |  | 2.3 |  | 
CC1(C)CCc2c(cc(O)c(C(=O)c3cc(O)cc(O)c3)c2O)O1 | 25.5 | 3 |  | 
CC(=O)c1c(O)cc(O)c2c1OC(C)(CCC=C(C)C)CC2 (stereo not drawn) | 20.3 | 0.8 |  | 
CCC(C)C(=O)c1c(O)cc(O)c(C/C=C(\C)CCC=C(C)C)c1O (stereo not drawn) | 11 | 0.4 | Active | 
COc1ccc(C(=O)c2c(O)cc3c(c2O)CCC(C)(C)O3)cc1OC | 48 | 1.3 |  | Active
COc1cc(C(=O)c2c(O)cc3c(c2O)CCC(C)(C)O3)cc(OC)c1OC | 51.5 |  |  | 
COc1ccc(C(=O)c2c(O)cc3c(c2O)CCC(C)(C)O3)cc1 | 43.4 | 1.1 |  | 
CCCC(C)C(=O)c1c(O)cc(O)c(C/C=C(\C)CCC=C(C)C)c1O (stereo not drawn) | 8.7 | 0.3 |  | 
COc1cc(C(=O)c2c(O)cc3c(c2O)CCC(C)(C)O3)cc(O)c1O | 7.6 | 2.1 |  | 
CC1(C)CCc2c(cc(O)c(C(=O)c3ccc(O)cc3)c2O)O1 | 53.8 | 6.6 |  | 
